B1: tRNA (parent)
chain: GUUCCGUUGGCGUAAUGGUAACGCGUCUCCCUCCUAAGGAGAAGACUGCGGGUUCGAGUCCCGUACGGAACG

Among the data in the RNAGym collection of RNA variant scans (doi:10.1126/science.aae0568) are yeast fitness values, retold here.

This sample holds only a part of the variants without activity. Where only a bound is given, the exact number is not on record here.

The data set covers variants of B1. Put plainly: yeast fitness relative to wild type (ratio to wild type); higher = fitter; tRNA-Arg(CCU), competitive growth, 37 C, YPD. A digest of the protocol:
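The tRNA-Arg(CCU) gene variants were made by chemical synthesis with a 3% per-site mutation rate at 69 sites and inserted at the native genomic locus of Saccharomyces cerevisiae. After pooling, the strains were competed in YPD at 37°C for 24 hours in six parallel replicates. Gene amplicons from the start population and each end population were read by 100-nucleotide paired-end sequencing, and Darwinian fitness relative to wild type was taken from genotype frequency changes. Genotypes needed ≥ 100 starting reads, and estimates < 0.5 were set to 0.5.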
Regarding U3G G17A C24A C34A C46G, the yeast fitness was ≤ 0.5. In the case of U3G C22A, the yeast fitness came out at 0.682.

Consider U3G U13C A14U C29A, for which the yeast fitness was 0.672. Regarding U3G G18A G41A A45U, the yeast fitness is ≤ 0.5. In the case of U3G C31A A45C it was ≤ 0.5. As for C4A A21C C22U G50C G51A A70U, the yeast fitness was 0.559. U3G C5U U32A C33U: the yeast fitness worked out at 0.595.

On to C4A C5G A20G A57U G68U, for which the yeast fitness was ≤ 0.5.

Consider U3G G48A A69U, for which the yeast fitness is 0.638.

With C4A A14C C24U G25A C34A, the yeast fitness amounted to 0.571. Consider U3G C27G C49G A70G, for which the yeast fitness was ≤ 0.5. On to U3G C5U G6A A65U, for which the yeast fitness is ≤ 0.5. In the case of U3G C5U U32C G41C C49U G67A it was ≤ 0.5; in that of U3G G12A, 0.682. With C4A A43C, the yeast fitness was 0.89.

Take C4A A43G: the yeast fitness was found to be 0.785.

With C4A A15G G17A C33U A57U U59C, the yeast fitness was ≤ 0.5.

In the case of C4A C5A C29G G38C A65U, the yeast fitness is ≤ 0.5. In the case of U3G C27U, the yeast fitness stood at 0.798. For the variant C4A A57C C61G, the yeast fitness is ≤ 0.5. Regarding C4A A37U A43G G58C C60G, the yeast fitness stood at 0.654.

With C4A A15C A20C, the yeast fitness is ≤ 0.5. U3G U8A C31A C55U: the yeast fitness is ≤ 0.5. With C4A C5G A42G, the yeast fitness was ≤ 0.5.

For the variant U3G U16A A65G, the yeast fitness is 0.664.

On to U3G G10A A21C U28A G68C, for which the yeast fitness was ≤ 0.5. For U3G G67C, the yeast fitness was 0.825. As for U3G U8A U26G G38C A40C U53C, the figure is 0.566; as for U3G C11G G44A G48A, ≤ 0.5; as for U3G C24U C31U G50U A69U, 0.56. With U3G C11U C55G, the yeast fitness was ≤ 0.5. U3G C49A: the yeast fitness amounted to 0.655. As for U3G C49G, the figure is 0.809; as for C4A A15C A69C, ≤ 0.5. Take U3G C5U G39A C49U: the yeast fitness is ≤ 0.5. As to U3G C60U, the yeast fitness stood at 0.66. As for U3G C60G, the figure is 0.577; as for U3G C24U C34U A40G C55G, ≤ 0.5.

Consider U3G U26A U28G A45C U54C G67A A69U, for which the yeast fitness is ≤ 0.5.

For the variant C4A A20C G68A, the yeast fitness is ≤ 0.5.

Take U3G G23A A36U A43G C61A A70G: the yeast fitness is ≤ 0.5. For U3G G48U, the yeast fitness was found to be 0.937. For U3G G48A, the yeast fitness stood at 0.856. Regarding U3G C11U A45U, the yeast fitness turned out to be 0.559. As for U3G C22A C24U U35G A45U G56A, the yeast fitness was ≤ 0.5. Consider U3G C55A G58A, for which the yeast fitness is ≤ 0.5.

As to U3G U8C C62A, the yeast fitness is ≤ 0.5. Regarding C4A A14G G18A G25C, the yeast fitness was ≤ 0.5.

Take U3G C30G A40G: the yeast fitness is 0.836. For the variant U3G C30U G48C, the yeast fitness was 0.593. As for U3G C22A G25C C33U A69C, the figure is 0.507. Turning to U3G U53A, the yeast fitness turned out to be 0.662. In the case of U3G G41A, the yeast fitness was 0.748. Turning to C4A C5A C60A, the yeast fitness is 0.671. Regarding C4A C5U G52C C61G, the yeast fitness was ≤ 0.5. Take U3G U19C: the yeast fitness worked out at 0.841. As to U3G U19G, the yeast fitness was determined as 0.641.

On to C4A A15G A40G U64A, for which the yeast fitness is ≤ 0.5. Regarding C4A C5A C22A U28G C33G A57G G67C, the yeast fitness was ≤ 0.5. Turning to U3G C5U G23C C34G C55G A70C, the yeast fitness was ≤ 0.5. On to C4A A15U G18C G56C, for which the yeast fitness was ≤ 0.5. In the case of C4A A14G C24U U32G A43G it was ≤ 0.5; in that of C4A C5U A36G A42C, ≤ 0.5; in that of C4A A21C C22U U35C G50C A70U, 0.563. With C4A A45U G51A, the yeast fitness was ≤ 0.5. As to C4A A21U U47G, the yeast fitness was 0.535. In the case of C4A A21U A43G C62A, the yeast fitness is ≤ 0.5. C4A A36C A42G: the yeast fitness is ≤ 0.5. For the variant C4A A21U C46A, the yeast fitness was determined as 0.58. Regarding U3G G17A, the yeast fitness was determined as 0.665. For the variant C4A C5U U19A, the yeast fitness was 0.532. As for U3G C49G C60G C62G G63A, the figure is ≤ 0.5; as for U3G U8C A45G, 0.702. Regarding C4A A69C, the yeast fitness worked out at 0.863.

Regarding C4A A69G, the yeast fitness came out at 0.904. Regarding C4A A69U, the yeast fitness is 0.952.

As to U3G C11U A40U, the yeast fitness came to 0.529. As to C4A C5G A20C A40U C61G, the yeast fitness was ≤ 0.5.

C4A A15U C61A: the yeast fitness was found to be 0.78. Take C4A C5U A20G U28A A37U C61U A69U: the yeast fitness is ≤ 0.5. As for C4A A14U A20C U28G U54C, the figure is ≤ 0.5. On to C4A A21U C27A G41C, for which the yeast fitness is ≤ 0.5. As to C4A C5G G50A U53A C60U G63C, the yeast fitness stood at 0.614. C4A A40U A42G C55G: the yeast fitness is ≤ 0.5. On to U3G C5U U26A G38A C55A C66U, for which the yeast fitness was 0.568.

Consider C4A A14C A21C C22U C24U C29U U53C, for which the yeast fitness was 0.568. Consider U3G U16G U28C A57U, for which the yeast fitness is ≤ 0.5. Consider U3G U35G A37U U47C G56C A69C, for which the yeast fitness was ≤ 0.5.

Take U3G G44C U54A: the yeast fitness is ≤ 0.5. For the variant U3G C27U U35G A42U, the yeast fitness was ≤ 0.5.

For U3G C27G U35C, the yeast fitness is ≤ 0.5. With C4A A20G C34U, the yeast fitness was ≤ 0.5. Regarding C4A C5G C46G, the yeast fitness was ≤ 0.5.

On to C4A A42C C66G G68C, for which the yeast fitness was ≤ 0.5. For U3G C62A, the yeast fitness amounted to 0.75. Take U3G G68U: the yeast fitness is 0.808.

With C4A A21G A65U, the yeast fitness worked out at 0.668. For the variant U3G C24G C49U C55G G58A, the yeast fitness is ≤ 0.5.

Consider C4A A37G A45C C66G, for which the yeast fitness is ≤ 0.5. For the variant C4A A45U U47A, the yeast fitness is ≤ 0.5.

In the case of C4A A15C C55U G63C, the yeast fitness was ≤ 0.5. C4A A37C A42C: the yeast fitness amounted to 0.506. U3G C22A C24U U35G A45U: the yeast fitness is ≤ 0.5. As to U3G U8C G58A, the yeast fitness was 0.763. As for U3G C46U C49U, the figure is 0.698. As to C4A A15U G18C G56C G67A, the yeast fitness was ≤ 0.5. On to U3G U8A G18C C29G A36C, for which the yeast fitness is ≤ 0.5. Regarding U3G C30A C31G, the yeast fitness is 0.669.

On to U3G G9C A20G C29A G67U, for which the yeast fitness was ≤ 0.5.

For the variant C4A A20C A42C U54C, the yeast fitness is ≤ 0.5. On to C4A A15C C60U U64A C66A G68A A69G, for which the yeast fitness is ≤ 0.5.

Turning to U3G C27A A65U, the yeast fitness was ≤ 0.5. As for U3G G9C C33G G63A, the yeast fitness stood at 0.606. As for U3G C24A A40C, the figure is ≤ 0.5; as for U3G G25A C27G G50C, 0.537. Regarding U3G C11U C22A, the yeast fitness was ≤ 0.5. As to C4A A57G C62G C66G, the yeast fitness was ≤ 0.5.

On to U3G C55U C66U, for which the yeast fitness was ≤ 0.5. In the case of C4A A15G C33G C60A A70C, the yeast fitness amounted to 0.599. On to C4A A15U A42G C61U, for which the yeast fitness is ≤ 0.5. Take U3G G17C C29U A37G C61U A70C: the yeast fitness turned out to be 0.512.

With U3G U47A G68C, the yeast fitness was ≤ 0.5. U3G C24A C30U A57C A69U: the yeast fitness was ≤ 0.5. As to U3G G6A A14G C55G A65G, the yeast fitness was ≤ 0.5.

On to U3G U16G, for which the yeast fitness was 1.02. As for U3G G18A C30G G41U C49G, the figure is ≤ 0.5; as for U3G C11G U13A C30G C66U A69U, ≤ 0.5; as for U3G C30G C62U, ≤ 0.5.

Consider C4A A57G A70U, for which the yeast fitness turned out to be 0.587. In the case of C4A A57G A70C, the yeast fitness is 0.617.

Turning to U3G G50A, the yeast fitness worked out at 0.817. Consider U3G C66U A70U, for which the yeast fitness came out at 0.534. On to C4A A36G C46G A57C, for which the yeast fitness is ≤ 0.5. On to C4A C5U G39C A42C G52C C62U, for which the yeast fitness is ≤ 0.5.

In the case of C4A A14G C49A, the yeast fitness is ≤ 0.5. Take C4A A57C C66U: the yeast fitness was ≤ 0.5. For the variant C4A A14G C24U U32G A43G C66U, the yeast fitness turned out to be 0.573. With U3G G18A C60G, the yeast fitness stood at 0.538. For U3G U16C G39C A45C C49G, the yeast fitness is ≤ 0.5. As for U3G C11U A70G, the figure is 0.576; as for U3G G56A, 0.898. In the case of U3G U53C C66U A69U it was 0.548; in that of C4A C5G A20C A40U, 0.5. As for U3G G10C C46U G48A, the yeast fitness is ≤ 0.5. As for U3G U13C C22A, the figure is 0.656; as for U3G G6C C30U C33G A36C A40U, ≤ 0.5. On to C4A A15U U19A C27A C29U C33U A70U, for which the yeast fitness was ≤ 0.5. As for C4A A20G A42C C46G C49U A69C, the yeast fitness is ≤ 0.5. With U3G G17A C30U A57U, the yeast fitness was ≤ 0.5. For C4A A20C U47A, the yeast fitness is ≤ 0.5. Take C4A A40U A43G A65U: the yeast fitness is ≤ 0.5.

Regarding C4A C5U C22U C31A C34A, the yeast fitness was ≤ 0.5. In the case of U3G U26A A65G, the yeast fitness was ≤ 0.5. Take U3G U28A: the yeast fitness worked out at 0.605. In the case of U3G U28C it was 0.888; in that of U3G G18A A69U, ≤ 0.5. In the case of C4A A37C A70U, the yeast fitness is ≤ 0.5. On to C4A A20G C24A G52C U54A, for which the yeast fitness is ≤ 0.5.

Consider C4A C5A A20U C46U G48A, for which the yeast fitness is ≤ 0.5. Take U3G G17C C62U: the yeast fitness is ≤ 0.5. In the case of C4A A65C, the yeast fitness was determined as 0.658. Turning to U3G C27A C61A C62U, the yeast fitness was ≤ 0.5. As for C4A A21C C22U G50C A70U, the figure is 0.73. With U3G C49U G58A, the yeast fitness came to 0.901. In the case of U3G G6A A14G G38C G41C C62G it was ≤ 0.5; in that of C4A C5G U54A C62U, 0.536; in that of U3G C29A C46U C61G, ≤ 0.5.
